Measurements as given in ChEMBL document CHEMBL3098105, “7,7'-Diazaindirubin--a small molecule inhibitor of casein kinase 2 in vitro and in cells” (Bioorg Med Chem, 2014).

How the values were obtained:
COLO 205 = assay: Antiproliferative activity against human COLO205 cells after 3 days by sulforhodamine B assay; type: functional; settings: COLO 205, 72 h
Procedure, shortened: (§1)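 Tested in the NCI 60 cell line panel. GI50 is the concentration giving 50% inhibition of cell growth, and values are the mean of two series of tests.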

[1] = biological target: Tyrosine-protein kinase Fgr (Homo sapiens) (UniProt P09769); assay: Inhibition of human Fgr assessed as residual activity at 1 uM relative to control
Chain of Tyrosine-protein kinase Fgr (Homo sapiens) (P09769 2-529 limits assumed): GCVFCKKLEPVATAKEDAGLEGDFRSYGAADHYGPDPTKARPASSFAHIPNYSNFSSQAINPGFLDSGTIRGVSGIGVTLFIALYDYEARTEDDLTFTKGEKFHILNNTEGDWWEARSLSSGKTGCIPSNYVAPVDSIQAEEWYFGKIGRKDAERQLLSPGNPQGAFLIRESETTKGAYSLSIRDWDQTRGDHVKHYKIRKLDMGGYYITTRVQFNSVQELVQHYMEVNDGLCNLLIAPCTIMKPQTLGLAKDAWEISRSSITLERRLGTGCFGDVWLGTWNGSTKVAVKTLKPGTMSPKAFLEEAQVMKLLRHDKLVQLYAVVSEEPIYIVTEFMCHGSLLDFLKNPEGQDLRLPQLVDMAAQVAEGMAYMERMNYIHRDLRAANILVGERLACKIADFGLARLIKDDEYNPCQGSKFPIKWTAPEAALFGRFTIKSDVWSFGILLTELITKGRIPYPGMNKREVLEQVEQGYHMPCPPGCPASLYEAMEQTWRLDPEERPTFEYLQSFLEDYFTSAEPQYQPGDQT

[2] = biological target: Epidermal growth factor receptor (Homo sapiens) (UniProt P00533); assay: Inhibition of EGF-R (unknown origin) assessed as residual activity at 1 uM relative to control
[3] = biological target: Serine/threonine-protein kinase Nek3 (Homo sapiens) (UniProt P51956); assay: Inhibition of human NEK3 assessed as residual activity at 1 uM relative to control
Chain of Serine/threonine-protein kinase Nek3 (Homo sapiens) (P51956 whole entry): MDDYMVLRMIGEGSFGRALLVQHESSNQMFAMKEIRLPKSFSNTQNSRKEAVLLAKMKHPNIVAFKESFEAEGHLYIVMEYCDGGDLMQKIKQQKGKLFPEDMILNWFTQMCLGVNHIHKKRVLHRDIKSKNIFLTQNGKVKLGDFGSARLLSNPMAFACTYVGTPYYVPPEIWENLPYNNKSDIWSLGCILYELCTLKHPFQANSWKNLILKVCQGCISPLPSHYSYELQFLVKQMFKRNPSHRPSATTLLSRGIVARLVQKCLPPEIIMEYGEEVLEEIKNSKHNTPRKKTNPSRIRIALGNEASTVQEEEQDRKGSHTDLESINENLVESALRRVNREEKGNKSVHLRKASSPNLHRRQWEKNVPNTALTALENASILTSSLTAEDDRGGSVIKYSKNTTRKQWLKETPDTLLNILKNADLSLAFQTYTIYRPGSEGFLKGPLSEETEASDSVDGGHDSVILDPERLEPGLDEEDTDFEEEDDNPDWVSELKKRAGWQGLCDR

[4] = biological target: T1, Serine/threonine-protein kinase Chk1 (Homo sapiens) (UniProt O14757); assay: Inhibition of CHK1 (unknown origin) assessed as residual activity at 1 uM relative to control
T1 sequence (whole entry): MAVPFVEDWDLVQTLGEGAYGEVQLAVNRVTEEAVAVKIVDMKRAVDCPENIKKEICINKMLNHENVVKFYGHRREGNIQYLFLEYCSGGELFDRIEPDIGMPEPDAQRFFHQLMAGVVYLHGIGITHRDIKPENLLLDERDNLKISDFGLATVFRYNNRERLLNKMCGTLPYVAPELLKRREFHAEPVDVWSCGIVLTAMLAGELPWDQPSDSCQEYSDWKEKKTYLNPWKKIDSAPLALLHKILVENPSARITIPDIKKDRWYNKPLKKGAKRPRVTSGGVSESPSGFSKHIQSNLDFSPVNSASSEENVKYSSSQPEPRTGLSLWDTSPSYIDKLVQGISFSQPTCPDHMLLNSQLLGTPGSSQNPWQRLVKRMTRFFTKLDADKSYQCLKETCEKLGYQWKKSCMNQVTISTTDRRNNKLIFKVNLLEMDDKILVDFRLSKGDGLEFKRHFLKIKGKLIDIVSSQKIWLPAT

[5] = biological target: Serine/threonine-protein kinase Nek6 (Homo sapiens) (UniProt Q9HC98); assay: Inhibition of human NEK6 assessed as residual activity at 1 uM relative to control
Chain of Serine/threonine-protein kinase Nek6 (Homo sapiens) (Q9HC98 whole entry): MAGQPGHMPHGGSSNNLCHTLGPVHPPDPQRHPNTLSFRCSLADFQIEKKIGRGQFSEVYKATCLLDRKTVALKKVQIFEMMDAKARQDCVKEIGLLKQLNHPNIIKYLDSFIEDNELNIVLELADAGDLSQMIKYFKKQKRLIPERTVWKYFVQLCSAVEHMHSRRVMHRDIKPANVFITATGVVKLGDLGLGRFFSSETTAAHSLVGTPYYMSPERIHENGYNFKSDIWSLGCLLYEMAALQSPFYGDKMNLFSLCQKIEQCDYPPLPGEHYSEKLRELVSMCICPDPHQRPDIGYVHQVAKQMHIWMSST

Homo sapiens [6] = species: Homo sapiens; assay: Inhibition of human PKA assessed as residual activity at 1 uM relative to control
MCF7 = assay: Cell cycle arrest in human MCF7 cells assessed as accumulation at G2/M phase at 0.25 uM after 24 hrs using propidium iodide staining by FACS analysis (reference value: 22.13%); type: functional
SF-295 = assay: Antiproliferative activity against human SF295 cells after 3 days by sulforhodamine B assay; type: functional; settings: SF-295, 72 h; procedure, shortened: as §1
Homo sapiens [7] = species: Homo sapiens; assay: Inhibition of S6K (unknown origin) assessed as residual activity at 1 uM relative to control
[8] = biological target: Aurora kinase C (Homo sapiens) (UniProt Q9UQB9); assay: Inhibition of Aurora-C (unknown origin) assessed as residual activity at 10 uM relative to control
[9] = biological target: Homeodomain-interacting protein kinase 1 (Homo sapiens) (UniProt Q86Z02); assay: Inhibition of human HIPK1 assessed as residual activity at 1 uM relative to control
[10] = biological target: Serine/threonine-protein kinase mTOR (Homo sapiens) (UniProt P42345); assay: Inhibition of human mTOR assessed as residual activity at 1 uM relative to control
[11] = biological target: Protein kinase C gamma type (Homo sapiens) (UniProt P05129); assay: Inhibition of human PKCgamma assessed as residual activity at 1 uM relative to control
IGROV-1 = assay: Antiproliferative activity against human IGROV1 cells after 3 days by sulforhodamine B assay; type: functional; settings: IGROV-1, 72 h; procedure, shortened: as §1
[12] = biological target: Serine/threonine-protein kinase D2 (Homo sapiens) (UniProt Q9BZL6); assay: Inhibition of human PKD2 assessed as residual activity at 1 uM relative to control
[13] = biological target: Dual specificity protein kinase CLK2 (Homo sapiens) (UniProt P49760); assay: Inhibition of human CLK2 assessed as residual activity at 1 uM relative to control
[14] = biological target: Ephrin type-B receptor 2 (Homo sapiens) (UniProt P29323); assay: Inhibition of human EphB2 assessed as residual activity at 1 uM relative to control
ACHN = assay: Antiproliferative activity against human ACHN cells after 3 days by sulforhodamine B assay; type: functional; settings: 72 h; procedure, shortened: as §1
[15] = biological target: Protein kinase C delta type (Homo sapiens) (UniProt Q05655); assay: Inhibition of human PKCdelta assessed as residual activity at 1 uM relative to control
[16] = biological target: Fibroblast growth factor receptor 1 (Homo sapiens) (UniProt P11362); assay: Inhibition of FGF-R1 (unknown origin) assessed as residual activity at 1 uM relative to control
Chain of Fibroblast growth factor receptor 1 (Homo sapiens) (P11362 22-822 limits assumed): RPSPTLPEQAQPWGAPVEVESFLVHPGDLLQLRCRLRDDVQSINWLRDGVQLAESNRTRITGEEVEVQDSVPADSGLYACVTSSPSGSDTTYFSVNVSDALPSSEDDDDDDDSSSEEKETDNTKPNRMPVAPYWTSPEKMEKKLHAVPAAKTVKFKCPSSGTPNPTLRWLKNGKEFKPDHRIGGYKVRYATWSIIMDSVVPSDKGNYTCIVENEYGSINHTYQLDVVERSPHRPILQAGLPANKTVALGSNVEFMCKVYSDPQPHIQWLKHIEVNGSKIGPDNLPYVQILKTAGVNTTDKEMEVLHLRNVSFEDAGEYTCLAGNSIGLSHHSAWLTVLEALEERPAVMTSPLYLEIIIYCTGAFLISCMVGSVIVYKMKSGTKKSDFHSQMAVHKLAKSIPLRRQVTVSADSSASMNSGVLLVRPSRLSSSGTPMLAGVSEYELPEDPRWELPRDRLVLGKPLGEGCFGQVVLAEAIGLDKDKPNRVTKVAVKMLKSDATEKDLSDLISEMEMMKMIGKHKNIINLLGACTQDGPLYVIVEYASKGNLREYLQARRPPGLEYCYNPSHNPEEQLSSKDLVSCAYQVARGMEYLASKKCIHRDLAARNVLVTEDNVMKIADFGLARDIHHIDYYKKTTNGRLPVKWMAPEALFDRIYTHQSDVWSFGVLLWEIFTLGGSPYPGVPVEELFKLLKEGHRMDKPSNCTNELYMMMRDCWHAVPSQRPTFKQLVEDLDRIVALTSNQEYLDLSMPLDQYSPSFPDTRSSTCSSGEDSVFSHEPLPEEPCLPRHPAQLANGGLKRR

[17] = biological target: cGMP-dependent protein kinase 1 (Homo sapiens) (UniProt Q13976); assay: Inhibition of human PKG1alpha assessed as residual activity at 1 uM relative to control
Chain of cGMP-dependent protein kinase 1 (Homo sapiens) (Q13976 whole entry): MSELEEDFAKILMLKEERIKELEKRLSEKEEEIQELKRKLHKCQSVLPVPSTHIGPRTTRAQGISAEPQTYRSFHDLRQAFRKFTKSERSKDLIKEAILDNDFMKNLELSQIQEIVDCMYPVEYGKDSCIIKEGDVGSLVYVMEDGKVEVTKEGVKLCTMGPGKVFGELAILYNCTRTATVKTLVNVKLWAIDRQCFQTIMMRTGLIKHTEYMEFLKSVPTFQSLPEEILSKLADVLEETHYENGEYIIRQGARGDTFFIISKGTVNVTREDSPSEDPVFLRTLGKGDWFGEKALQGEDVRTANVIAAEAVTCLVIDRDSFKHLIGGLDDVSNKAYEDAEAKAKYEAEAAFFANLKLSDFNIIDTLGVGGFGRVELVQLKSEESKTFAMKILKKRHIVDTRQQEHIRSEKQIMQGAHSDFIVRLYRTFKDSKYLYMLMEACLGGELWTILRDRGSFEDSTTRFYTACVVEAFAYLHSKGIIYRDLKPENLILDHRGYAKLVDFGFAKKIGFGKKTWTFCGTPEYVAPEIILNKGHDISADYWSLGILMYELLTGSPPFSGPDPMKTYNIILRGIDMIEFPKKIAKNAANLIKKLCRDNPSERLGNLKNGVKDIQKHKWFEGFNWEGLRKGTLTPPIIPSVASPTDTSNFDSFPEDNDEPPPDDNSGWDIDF

[18] = biological target: Serine/threonine-protein kinase Chk2 (Homo sapiens) (UniProt O96017); assay: Inhibition of human CHK2 assessed as residual activity at 1 uM relative to control
DU-145 = assay: Antiproliferative activity against human DU145 cells after 3 days by sulforhodamine B assay; type: functional; settings: DU-145, 72 h; procedure, shortened: as §1
[19] = biological target: Receptor-type tyrosine-protein kinase FLT3 (Homo sapiens) (UniProt P36888); assay: Inhibition of FLT3 (unknown origin) assessed as residual activity at 1 uM relative to control
Chain of Receptor-type tyrosine-protein kinase FLT3 (Homo sapiens) (P36888 whole entry): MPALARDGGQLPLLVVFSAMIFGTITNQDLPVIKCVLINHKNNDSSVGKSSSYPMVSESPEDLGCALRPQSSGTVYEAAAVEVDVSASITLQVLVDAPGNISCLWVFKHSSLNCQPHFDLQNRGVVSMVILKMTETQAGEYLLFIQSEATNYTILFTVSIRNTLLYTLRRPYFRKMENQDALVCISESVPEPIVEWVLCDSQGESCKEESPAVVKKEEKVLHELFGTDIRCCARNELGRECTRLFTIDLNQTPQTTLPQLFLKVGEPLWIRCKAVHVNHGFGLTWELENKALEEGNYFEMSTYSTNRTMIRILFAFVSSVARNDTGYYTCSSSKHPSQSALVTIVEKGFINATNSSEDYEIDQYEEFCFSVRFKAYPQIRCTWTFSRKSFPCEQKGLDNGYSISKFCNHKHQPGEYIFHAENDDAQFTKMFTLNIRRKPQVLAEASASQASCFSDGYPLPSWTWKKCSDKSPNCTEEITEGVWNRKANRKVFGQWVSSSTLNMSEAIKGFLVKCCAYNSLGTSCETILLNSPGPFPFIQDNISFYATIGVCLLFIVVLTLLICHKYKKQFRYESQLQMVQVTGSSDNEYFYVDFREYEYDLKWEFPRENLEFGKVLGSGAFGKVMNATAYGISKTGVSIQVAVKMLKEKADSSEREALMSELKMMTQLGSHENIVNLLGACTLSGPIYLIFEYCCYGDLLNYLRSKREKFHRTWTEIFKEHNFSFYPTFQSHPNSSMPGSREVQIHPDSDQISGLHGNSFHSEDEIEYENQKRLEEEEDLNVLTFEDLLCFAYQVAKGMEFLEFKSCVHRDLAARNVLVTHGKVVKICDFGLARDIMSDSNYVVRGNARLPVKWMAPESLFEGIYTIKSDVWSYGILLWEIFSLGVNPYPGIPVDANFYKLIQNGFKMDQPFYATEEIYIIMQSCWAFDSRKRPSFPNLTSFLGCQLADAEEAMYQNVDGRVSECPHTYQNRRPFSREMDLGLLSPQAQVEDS

SF-268 = assay: Antiproliferative activity against human SF268 cells after 3 days by sulforhodamine B assay; type: functional; settings: SF-268, 72 h; procedure, shortened: as §1
[20] = biological target: BDNF/NT-3 growth factors receptor (Homo sapiens) (UniProt Q16620); assay: Inhibition of human TrkB assessed as residual activity at 1 uM relative to control
[21] = biological target: Vascular endothelial growth factor receptor 3 (Homo sapiens) (UniProt P35916); assay: Inhibition of human Flt4 assessed as residual activity at 1 uM relative to control
[22] = biological target: cGMP-dependent protein kinase 1 (Homo sapiens) (UniProt Q13976); assay: Inhibition of human PKG1beta assessed as residual activity at 1 uM relative to control
[23] = biological target: Mitogen-activated protein kinase 12 (Homo sapiens) (UniProt P53778); assay: Inhibition of human SAPK3 assessed as residual activity at 1 uM relative to control
Chain of Mitogen-activated protein kinase 12 (Homo sapiens) (P53778 whole entry): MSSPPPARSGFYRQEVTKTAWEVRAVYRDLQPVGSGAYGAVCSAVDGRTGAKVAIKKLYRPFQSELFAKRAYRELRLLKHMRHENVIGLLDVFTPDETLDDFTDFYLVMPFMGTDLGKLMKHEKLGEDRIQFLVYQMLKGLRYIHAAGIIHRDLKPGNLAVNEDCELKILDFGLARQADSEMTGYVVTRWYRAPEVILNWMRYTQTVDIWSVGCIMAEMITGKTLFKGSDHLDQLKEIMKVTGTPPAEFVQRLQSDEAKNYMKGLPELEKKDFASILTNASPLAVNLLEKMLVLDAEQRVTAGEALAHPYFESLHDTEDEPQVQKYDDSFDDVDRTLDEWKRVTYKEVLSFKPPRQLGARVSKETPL

[24] = biological target: Serine/threonine-protein kinase BRSK2 (Homo sapiens) (UniProt Q8IWQ3); assay: Inhibition of human BrSK2 assessed as residual activity at 1 uM relative to control
Chain of Serine/threonine-protein kinase BRSK2 (Homo sapiens) (Q8IWQ3 whole entry): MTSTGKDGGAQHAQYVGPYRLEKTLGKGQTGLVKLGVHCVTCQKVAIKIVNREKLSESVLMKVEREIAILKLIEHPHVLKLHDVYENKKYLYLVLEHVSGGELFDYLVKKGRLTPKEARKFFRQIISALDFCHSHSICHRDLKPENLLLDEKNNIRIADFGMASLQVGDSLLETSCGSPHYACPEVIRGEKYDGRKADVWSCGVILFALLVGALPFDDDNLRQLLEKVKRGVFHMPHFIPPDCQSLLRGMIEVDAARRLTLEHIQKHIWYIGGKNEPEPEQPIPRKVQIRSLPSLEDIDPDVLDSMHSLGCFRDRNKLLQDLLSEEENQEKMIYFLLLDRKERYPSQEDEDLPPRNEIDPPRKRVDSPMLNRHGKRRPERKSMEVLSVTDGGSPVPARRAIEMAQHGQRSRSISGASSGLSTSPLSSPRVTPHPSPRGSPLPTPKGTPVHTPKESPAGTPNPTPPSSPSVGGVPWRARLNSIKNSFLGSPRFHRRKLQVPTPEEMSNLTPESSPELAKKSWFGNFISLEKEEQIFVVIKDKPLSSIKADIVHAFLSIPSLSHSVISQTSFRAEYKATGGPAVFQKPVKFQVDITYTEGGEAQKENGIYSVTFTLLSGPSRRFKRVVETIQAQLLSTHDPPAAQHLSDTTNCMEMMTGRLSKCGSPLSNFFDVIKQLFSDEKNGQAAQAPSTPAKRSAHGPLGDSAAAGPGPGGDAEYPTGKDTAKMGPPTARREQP

[25] = biological target: Mitogen-activated protein kinase kinase kinase 5 (Homo sapiens) (UniProt Q99683); assay: Inhibition of human ASK1 assessed as residual activity at 1 uM relative to control
NCI-H460 = assay: Antiproliferative activity against human NCI-H460 cells after 3 days by sulforhodamine B assay; type: functional; settings: NCI-H460, 72 h; procedure, shortened: as §1
[26] = biological target: Serine/threonine-protein kinase MRCK alpha (Homo sapiens) (UniProt Q5VT25); assay: Inhibition of human MRCKalpha assessed as residual activity at 1 uM relative to control
[27] = biological target: Fibroblast growth factor receptor 1 (Homo sapiens) (UniProt P11362); assay: Inhibition of human FGFR1 assessed as residual activity at 1 uM relative to control

GI50 (COLO 205): 372 nM
Activity [1]: 114%
Activity [2]: 89%
Activity [3]: 109%
Activity [4]: 99%
Activity [5]: 61%
Activity (Homo sapiens [6]): 91%
Activity (Homo sapiens [7]): 109%
Activity [8]: 76%
Activity [9]: 80%
Activity [10]: 99%
Activity [11]: 114%
Activity [12]: 100%
Activity [13]: 81%
Activity [14]: 127%
GI50 (ACHN): 1480 nM
Activity [15]: 126%
Activity [16]: 85%
Activity [17]: 121%
Activity [18]: 120%
GI50 (DU-145): 474 nM
Activity [19]: 79%
Activity [20]: 105%
Activity [21]: 68%
Activity [22]: 90%
Activity [23]: 101%
Activity [24]: 108%
Activity [25]: 136%
GI50 (NCI-H460): 307 nM
Activity [26]: 119%
Activity [27]: 101%
Structure (SMILES): O=C1Nc2ncccc2/C1=C1/Nc2ncccc2C1=O
Activity (MCF7): 21.66%
GI50 (SF-295): 257 nM
GI50 (IGROV-1): 577 nM
GI50 (SF-268): 1620 nM
